Test results as given in PMC11329366 (Clinical and Translational Science, 2024).

Columns and labels:
serum 11-DOC = assay: Phase I pharmacodynamics: serum 11-DOC; format: in vivo, human; conditions: MAD 40 to 360 mg once daily
[1] = test system: urinary log10 (10 × Na+/K+) ratio; assay: Phase I pharmacodynamics: urine sodium and urinary log10; format: in vivo, human
Procedure, shortened: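 Urine was collected in intervals, and the amounts of sodium and potassium excreted per interval were measured. The urinary log10(10 × Na⁺/K⁺) ratio was calculated per interval after single doses and through 7 days of once-daily 40–360 mg dosing plus washout.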

[2] = Phase I first-in-human study: safety and tolerability; format: in vivo
Procedure, shortened: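 Randomized, double-blind, placebo-controlled. SAD cohorts had 6 active/2 placebo, with two sentinels dosed ≥24 h before the rest. MAD cohorts had 9 active/3 placebo, dosed daily Days 1–7. Safety data were reviewed before each next cohort. Monitoring covered TEAEs, treatment-related TEAEs, vital signs, 12-lead ECGs, clinical laboratory tests and physical examinations.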

plasma aldosterone = assay: Phase I pharmacodynamics: plasma aldosterone concentration; format: in vivo, human
Procedure, shortened: (§1)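 Plasma aldosterone and serum cortisol were followed after single fasted doses and after daily fed dosing. PAC AUC0–24 and cortisol AUC0–72 were derived non-compartmentally. Log AUC was modelled by dose group (pooled placebo), with Day ‑1 log AUC0–24 as covariate. Log change from time-matched Day ‑1 values over 0–24 h used a linear mixed model with unstructured covariance.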

serum cortisol = assay: Phase I pharmacodynamics: serum cortisol, incl. ACTH challenge; format: in vivo, human
Procedure, shortened: as §1

[3] = Phase I first-in-human study: plasma and urine pharmacokinetics; format: in vivo
Procedure, shortened: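 Healthy participants received an oral capsule. SAD: 5–800 mg fasted. MAD: 40, 120 or 360 mg once daily Days 1–7, fed. Females, or males ≥65 y, got a single 100 mg fasted dose, referenced to part 1. Plasma (all parts) and urine (MAD) were analysed non-compartmentally, BLQ=0, linear trapezoidal AUC. Dose proportionality used a power model (slope 95% CI); sex/age used geometric mean ratios (90% CI); fed-vs-fasted was compared informally.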

plasma 11-deoxycortisol = assay: Phase I pharmacodynamics: plasma 11-deoxycortisol; format: in vivo, human; conditions: MAD, non-ACTH challenge conditions
human CYP11B2 (hCYP11B2) = target: T1, human CYP11B2 (hCYP11B2) (Homo sapiens, UniProt P19099); assay: Assay of hCYP11B2 inhibition; format: biochemical; conditions: from inhibition constants
T1 sequence (P19099 25-503): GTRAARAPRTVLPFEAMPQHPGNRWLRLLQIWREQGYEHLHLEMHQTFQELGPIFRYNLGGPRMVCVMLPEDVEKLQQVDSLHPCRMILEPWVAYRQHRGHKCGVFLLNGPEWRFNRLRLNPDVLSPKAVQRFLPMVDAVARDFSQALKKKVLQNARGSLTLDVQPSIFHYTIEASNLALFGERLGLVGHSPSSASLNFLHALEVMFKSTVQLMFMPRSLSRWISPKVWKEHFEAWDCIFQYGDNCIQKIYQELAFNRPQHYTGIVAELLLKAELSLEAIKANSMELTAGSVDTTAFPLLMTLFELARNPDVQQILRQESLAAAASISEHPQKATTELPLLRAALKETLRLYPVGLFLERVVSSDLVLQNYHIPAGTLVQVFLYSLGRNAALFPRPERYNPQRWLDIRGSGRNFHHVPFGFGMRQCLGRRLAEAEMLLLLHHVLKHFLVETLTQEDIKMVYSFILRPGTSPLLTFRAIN
Procedure, shortened: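 Enzyme source: mitochondrial fraction of V79 cells stably expressing human CYP11B2 or human CYP11B1. Substrates were 11-DOC (converted to aldosterone, CYP11B2) and 11-deoxycortisol (converted to cortisol, CYP11B1). Inhibition constants came from product-generation rates with the free base. A dual CYP11B1/CYP11B2 reference inhibitor served as positive control.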

serum potassium = assay: Phase I: serum potassium; format: in vivo, human
Procedure, shortened: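 Serum potassium was tracked during 7 days of once-daily 40, 120 or 360 mg dosing (fed) and the following washout. The stopping criterion was 6.0 mmol/L potassium.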

plasma renin activity = assay: Phase I pharmacodynamics: plasma renin activity; format: in vivo, human; conditions: MAD 40 to 360 mg once daily
[4] = MAD Day 6, all multiple-dose levels

## CC(=O)N[C@H]1CC[C@H](NC(=O)CN2CCN(c3nncc(-c4ccc(C)cc4)n3)CC2)CC1 [lorundrostat, Lorundrostat]
Serum 11-DOC
  serum 11-DOC compared with placebo: increased
[1]; MAD Day 1, all dose levels
  urine sodium and urinary log10 (10 × Na+/K+) ratio: initially increased
[1]; MAD Day 7, end of the dosing period
  urine sodium and urinary log10 (10 × Na+/K+) ratio: returned to baseline levels
[1]; MAD, Day 7 to Day 9 (after last dose)
  urinary log10 (10 × Na+/K+) ratio: clear reductions
[1]; SAD, all dose levels
  urine sodium and urinary log10 (10 × Na+/K+) ratio: increased
[2]; across all cohorts, nine lorundrostat-treated participants, placebo one (3.4%)
  incidence of dizziness (of mild intensity): 10.3%
[2]; all lorundrostat-treated participants (41/87), placebo 18/29 [62%]
  overall incidence of TEAEs: 47%
[2]; all parts
  findings in clinical laboratory, vital signs, ECGs, or physical examination: no clinically significant findings
  serious TEAEs: no serious TEAEs
[2]; all parts, single up to 800 mg, once daily up to 360 mg for 7 days
  tolerability: well tolerated
Plasma aldosterone; [4]
  ACTH-stimulated aldosterone response compared with placebo: completely blunted
Plasma aldosterone; SAD, at 4 h and 8 h post-dose
  maximum decrease of PAC compared with placebo: ~ 80%
Plasma aldosterone; multiple once-daily 120-mg doses
  time for plasma aldosterone to return to baseline: ≤ 16 h
Plasma aldosterone; single 400- to 800-mg doses
  reduction of PAC (AUC0–24): up to 70%
Plasma aldosterone; single doses 5–50 mg, post-dose
  time for PAC to return to values near baseline: ≤ 24 h
Plasma aldosterone; single doses 100–800 mg
  duration of the reduction of PAC: sustained until 24 h post‐dose
Serum cortisol; [4]
  ACTH-stimulated cortisol response: no effect
Serum cortisol; MAD, non-ACTH challenge conditions
  change from baseline of serum cortisol concentrations: no relevant changes from baseline
Serum cortisol; single doses 10 to 800 mg
  effect on cortisol (AUC0–72): without effecting cortisol
[3]; MAD Day 7, 95% CI, 1.060–1.234
  estimate of the slope for AUC0–24 versus dose (power model): 1.147
[3]; MAD once-daily dosing
  steady state achieved by: ~5 days
[3]; SAD 5–800 mg
  estimate of the slope (95% CI) for C max versus dose (power model): 1.104 (1.043–1.164)
  interindividual variability of exposure parameters (C max and AUC0–∞): < 20%
[3]; first cohort of part 2 (fed) vs part 1 (fasted), exploratory
  effect of fed state on the PK profile: did not appear to be affected
[3]; human, plasma, oral, 5 mg, t 1/2, SAD 5 mg single dose, fasted, mean (SD)
  half-life: 8.3 h
[3]; human, plasma, oral, 10 mg, t 1/2, SAD 10 mg single dose, fasted, mean (SD)
  half-life: 7.9 h
[3]; human, plasma, oral, 40 mg, t 1/2, MAD 40 mg once daily, fed, Day 1, mean (SD)
  half-life: 5.3 h
[3]; human, plasma, oral, 50 mg, t 1/2, SAD 50 mg single dose, fasted, mean (SD)
  half-life: 9.1 h
[3]; human, plasma, oral, 120 mg, t 1/2, MAD 120 mg once daily, fed, Day 1, mean (SD)
  half-life: 4.4 h
[3]; human, plasma, oral, 200 mg, t 1/2, SAD 200 mg single dose, fasted, mean (SD)
  half-life: 9.9 h
[3]; human, plasma, oral, 360 mg, T max, MAD 360 mg once daily, fed, Day 1, median (minimum, maximum)
  Tmax: 3 h
[3]; human, plasma, oral, 360 mg, t 1/2, MAD 360 mg once daily, fed, Day 1, mean (SD)
  half-life: 4.4 h
[3]; human, plasma, oral, 360 mg, t 1/2, MAD 360 mg once daily, fed, Day 7, mean (SD)
  half-life: 9.2 h
[3]; human, plasma, oral, 400 mg, t 1/2, SAD 400 mg single dose, fasted, mean (SD)
  half-life: 9.7 h
[3]; human, plasma, oral, 800 mg, t 1/2, SAD 800 mg single dose, fasted, mean (SD)
  half-life: 10.5 h
[3]; human, plasma, oral, mean t 1/2, MAD Day 7, range over dose groups
  half-life: 9.1 to 11.9 h
[3]; human, plasma, oral, t 1/2, single- and multiple-dose administration
  half-life: 10 to 12 h
[3]; single 100 mg dose, part 3 vs part 1
  difference in exposure between females and males: no statistically significant difference
[3]; single 100 mg dose, part 4 vs part 1
  difference in exposure between older adult and younger adult participants: no statistically significant difference
Plasma 11-deoxycortisol
  change from baseline of plasma 11-deoxycortisol concentrations: no relevant changes from baseline
Human CYP11B2 (hCYP11B2)
  selectivity for CYP11B2 over CYP11B1: 374 fold
Serum potassium; MAD 40 mg, Day 8
  maximum mean increase of serum potassium: 0.44 mmol/L
Serum potassium; MAD 120 mg, Day 7
  maximum mean increase of serum potassium: 0.6 mmol/L
Serum potassium; MAD part 2
  subjects reaching the stopping criterion for potassium of 6.0 mmol/L: None
Plasma renin activity
  plasma renin activity compared with placebo: increased
